{
  "source": "paper PMC4143156",
  "about": "(Journal of immunology (Baltimore, Md. : 1950), 2008)",
  "key": {"water soluble DQ2 (sDQ2)": {"molecular_target": "water soluble DQ2 (sDQ2) (Homo sapiens, UniProt P01909+P01920, A45G/A70V/D89A/E106A/E77G/E98D/H199R/L107V/N214S/P84L/P87L/T103K/T109R/T172A/T60S/V78E/V99I/Y58L/Y62S/Y69I/Y79F)", "assay_type": "binding", "settings": "ratio of t1/2 without DM to t1/2 with 6 μM DM; sDQ2 complexes"}, "[1]": {"molecular_target": "HLA-DQ2 (DQA1*0501, DQB1*0201) (Homo sapiens, UniProt P01909+P01920, A45G/A70V/D89A/E106A/E77G/E98D/H199R/L107V/N214S/P84L/P87L/T103K/T109R/T172A/T60S/V78E/V99I/Y58L/Y62S/Y69I/Y79F)", "settings": "DQ2 affinity purified from B-LCL; ref [3],[4]; cited from earlier work"}, "[2]": {"molecular_target": "Water soluble DQ2 (sDQ2), thrombin-cleaved (human)", "test": "peptide dissociation followed by MALDI-TOF MS"}, "water soluble DR3 (sDR3) [3]": {"test_system": "water soluble DR3 (sDR3)", "assay_type": "binding, human", "settings": "pH 5, without DM", "summary_of_the_method": "(§1)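 Incubated at 37°C, pH 5.0 citrate phosphate, ±6 μM soluble DM, with 35 μM competitor MT 65kDa 3-13; stopped with cold pH 7.2 buffer. Released peptides were quantified by MALDI-TOF MS against added isotopic indicator peptides.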"}, "water soluble DR3 (sDR3) [4]": {"molecular_target": "water soluble DR3 (sDR3) (Homo sapiens, UniProt P01903+P01911, A100K/A102G/A103R/A169T/F55Y/I96L/K41T/L162R/M171V/P40S/Q125H/Q178H/Q39Y/R42S/S66N/T106N/W38E/Y61H)", "assay_type": "binding", "settings": "ratio of t1/2 without DM to t1/2 with 6 μM DM; sDR3 complex; listed as DR3-CLIP1", "summary_of_the_method": "as §1"}, "[5]": {"molecular_target": "Water soluble DR3 (sDR3), thrombin-cleaved (human)", "test": "peptide dissociation followed by MALDI-TOF MS"}, "[6]": {"molecular_target": "HLA-DQ2 (DQA1*0501, DQB1*0201) (human (endogenous in B-LCL))", "test": "affinity purification with mass spectrometry"}, "[7]": {"molecular_target": "HLA-DQ2 (DQA1*0501, DQB1*0201) (human (endogenous in B-LCL))", "test": "affinity purification with mass spectrometry", "remark": "listed apart in the source"}, "[8]": {"molecular_target": "HLA-DR3 (DRA1*0101, DRB1*0301) (human (endogenous in B-LCL))", "test": "affinity purification with mass spectrometry"}},
  "note": "Read-outs that look alike come from different tables or passages of the source.",
  "data": [
    {"molecule": "RDSGMATPLLMQALPM GALGAGSLVPR [CLIP2]", "values": [
      {"measurement": "DM-mediated increase in dissociation", "setting": "water soluble DQ2 (sDQ2)", "value": 28, "unit": "x"},
      {"measurement": "IC50 values/affinity for DQ2 compared to conventional CLIP (CLIP1) peptides", "setting": "[1]", "value": "lower"}
    ]},
    {"molecule": "CLIP1 M91A released peptide of sDQ2-CLIP1 M91A", "values": [
      {"measurement": "t1/2 of DM-mediated dissociation (6 μM DM)", "setting": "[2]", "value": 0.7, "unit": "h"},
      {"measurement": "t1/2 of spontaneous dissociation", "setting": "[2]", "value": 13.1, "unit": "h"}
    ]},
    {"molecule": "CLIP1 M91P released peptide of sDQ2-CLIP1 M91P", "values": [
      {"measurement": "t1/2 of DM-mediated dissociation (6 μM DM)", "setting": "[2]", "value": 8.9, "unit": "h"},
      {"measurement": "t1/2 of spontaneous dissociation", "setting": "[2]", "value": 93.6, "unit": "h"}
    ]},
    {"molecule": "RDSGPVSKPRMATPLLMQAGAGSLVPR [CLIP1 M91P]", "values": [
      {"measurement": "DM-mediated increase in dissociation", "setting": "water soluble DQ2 (sDQ2)", "value": 11, "unit": "x"}
    ]},
    {"molecule": "CLIP2 released peptide of sDQ2-CLIP2", "values": [
      {"measurement": "t1/2 of DM-mediated dissociation (6 μM DM)", "setting": "[2]", "value": 5, "unit": "h"},
      {"measurement": "t1/2 of spontaneous dissociation", "setting": "[2]", "value": 142, "unit": "h"}
    ]},
    {"molecule": "RDSGPVSKMRMATPLLMQAGAGSLVPR [CLIP1]", "values": [
      {"measurement": "DM-mediated increase in dissociation", "setting": "water soluble DQ2 (sDQ2)", "value": 16, "unit": "x"},
      {"measurement": "Faster spontaneous release from DR3 compared to CLIP1 and CLIP2 from sDQ2", "setting": "water soluble DR3 (sDR3) [3]", "value": 2, "unit": "fold"},
      {"measurement": "DM-mediated increase in dissociation", "setting": "water soluble DR3 (sDR3) [4]", "value": 246, "unit": "x"}
    ]},
    {"molecule": "RDSGPVSKARMATPLLMQAGAGSLVPR [CLIP1 M91A]", "values": [
      {"measurement": "DM-mediated increase in dissociation", "setting": "water soluble DQ2 (sDQ2)", "value": 19, "unit": "x"}
    ]},
    {"molecule": "CLIP1 released peptide of sDQ2-CLIP1 and sDR3-CLIP1", "values": [
      {"measurement": "t1/2 of DM-mediated dissociation (6 μM DM)", "setting": "[5]", "value": 0.25, "unit": "h"},
      {"measurement": "t1/2 of spontaneous dissociation", "setting": "[5]", "value": 61.5, "unit": "h"},
      {"measurement": "t1/2 of DM-mediated dissociation (6 μM DM)", "setting": "[2]", "value": 9, "unit": "h"},
      {"measurement": "t1/2 of spontaneous dissociation", "setting": "[2]", "value": 144, "unit": "h"}
    ]},
    {"molecule": "LPKPPKPVSKMRMATPLLMQALP", "note": "[Ii81-103]", "values": [
      {"measurement": "pmol of peptide eluted from 50 μg of affinity-purified class II", "setting": "[6]", "value": 71.1, "unit": "pmol"},
      {"measurement": "pmol of peptide eluted from 50 μg of affinity-purified class II", "setting": "[7]", "value": 79.5, "unit": "pmol"}
    ]},
    {"molecule": "PKPPKPVSKMRMATPLLMQALP", "note": "[Ii82-103]", "values": [
      {"measurement": "pmol of peptide eluted from 50 μg of affinity-purified class II", "setting": "[6]", "value": 36.8, "unit": "pmol"},
      {"measurement": "pmol of peptide eluted from 50 μg of affinity-purified class II", "setting": "[8]", "value": 113, "unit": "pmol"},
      {"measurement": "pmol of peptide eluted from 50 μg of affinity-purified class II", "setting": "[7]", "value": 16.5, "unit": "pmol"}
    ]},
    {"molecule": "LPKPPKPVSKMRMATPLLMQA", "note": "[Ii81-101]", "values": [
      {"measurement": "pmol of peptide eluted from 50 μg of affinity-purified class II", "setting": "[6]", "value": 88.4, "unit": "pmol"},
      {"measurement": "pmol of peptide eluted from 50 μg of affinity-purified class II", "setting": "[8]", "value": 106, "unit": "pmol"},
      {"measurement": "pmol of peptide eluted from 50 μg of affinity-purified class II", "setting": "[7]", "value": 31.5, "unit": "pmol"}
    ]},
    {"molecule": "MATPLLMQALPMGALP", "note": "[Ii93-108]", "values": [
      {"measurement": "pmol of peptide eluted from 50 μg of affinity-purified class II", "setting": "[6]", "value": 156, "unit": "pmol"},
      {"measurement": "pmol of peptide eluted from 50 μg of affinity-purified class II", "setting": "[7]", "value": 159, "unit": "pmol"}
    ]},
    {"molecule": "MATPLLMQALPMGALPQ", "note": "[Ii93-109]", "values": [
      {"measurement": "pmol of peptide eluted from 50 μg of affinity-purified class II", "setting": "[6]", "value": 3.8, "unit": "pmol"}
    ]},
    {"molecule": "LPKPPKPVSKMRMATPLLMQALPM", "note": "[Ii81-104]", "values": [
      {"measurement": "pmol of peptide eluted from 50 μg of affinity-purified class II", "setting": "[8]", "value": 42.4, "unit": "pmol"}
    ]}
  ]
}
